ChEMBL document CHEMBL1127405, “Synthesis and antitumor evaluation of bis[(pivaloyloxy)methyl] 2'-deoxy-5-fluorouridine 5'-monophosphate (FdUMP): a strategy to introduce nucleotides into cells” (J Med Chem, 1994)

Tests used:
[1] = test system: CHO; experiment: The minimun drug concentration that gives rise to colonies containing fewer than 50 cells after incubation at 37 degree C against chinese hamster ovary cells; assay type: functional, cell-based; conditions: Cricetulus griseus
How it was run: (§1)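 About 200 cells per dish were grown as clones in drug at 0, 0.5, 1.5, 5, 10, 50 or 100 μM for 7 d at 37 °C in humidified CO2. Colonies were fixed with 10% formaldehyde and stained with 0.1% crystal violet. The value is the lowest tested concentration giving colonies of fewer than 50 cells.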

[2] = test system: Mus musculus; experiment: The compound was tested for change in weight for mice implanted intraperitoneally with P-388/FU Leukemia cell line at 160 mg/kg; assay type: functional; conditions: route intraperitoneal
How it was run: (§2)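 Male BDF1 mice inoculated ip on day 0 with 1 × 10^6 leukemia cells (six mice per group, average weight 22 g). Dosing ip once daily for 5 consecutive days starting 24 h after implantation. Fluoropyrimidine references in 0.9% saline; prodrugs formulated with Emulphor 620; vehicle controls 0.2 mL. Percent body weight change recorded per group.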

[3] = test system: Mus musculus; experiment: The compound was tested for mean survival time for 15 mice implanted Intraperitoneally with P-388/0 Leukemia cell line at 240 mg/kg; assay type: functional; conditions: route intraperitoneal
How it was run: (§3)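 P-388/0 or P-388/FU cells (1×10^6) implanted ip into male BDF1 mice on day 0. Dosing was ip, daily for 5 consecutive days beginning 24 h later, in saline or Emulphor 620 vehicle. Six mice per treated group. Animals followed to death and median survival time recorded in days. The control group had 15 mice.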

[4] = test system: Mus musculus; experiment: The compound was tested for change in weight for mice implanted intraperitoneally with P-388/FU Leukemia cell line at 360 mg/kg; assay type: functional; conditions: route intraperitoneal; how it was run: as §2
[5] = test system: Mus musculus; experiment: The compound was tested for mean survival time for 15 mice implanted Intraperitoneally with P-388/0 Leukemia cell line at 360 mg/kg; assay type: functional; conditions: route intraperitoneal; how it was run: as §3
[6] = test system: Mus musculus; experiment: The compound was tested for change in weight for mice implanted intraperitoneally with P-388/0 Leukemia cell line at 240 mg/kg; assay type: functional; conditions: route intraperitoneal; how it was run: as §2
[7] = test system: Mus musculus; experiment: The compound was tested for mean survival time for 15 mice implanted Intraperitoneally with P-388/FU Leukemia cell line at 240 mg/kg; assay type: functional; conditions: route intraperitoneal; how it was run: as §3
[8] = test system: CHO; experiment: The minimun drug concentration that gives rise to colonies containing fewer than 50 cells after incubation at 37 degree C against chinese hamster ovary cells 20 fold resistant to fluoroudine; assay type: functional, cell-based; conditions: Cricetulus griseus; how it was run: as §1
[9] = test system: Mus musculus; experiment: The compound was tested for change in weight for mice implanted intraperitoneally with P-388/0 Leukemia cell line at 160 mg/kg; assay type: functional; conditions: route intraperitoneal; how it was run: as §2
[10] = test system: Mus musculus; experiment: The compound was tested for change in weight for mice implanted intraperitoneally with P-388/0 Leukemia cell line at 360 mg/kg; assay type: functional; conditions: route intraperitoneal; how it was run: as §2
[11] = test system: Mus musculus; experiment: The compound was tested for increase in life span for mice implanted intraperitoneally with P-388/FU Leukemia cell line at 240 mg/kg; assay type: functional; conditions: P388, ip, route intraperitoneal
How it was run: (§4)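 Male BDF1 mice, six per group, implanted ip with 1×10^6 P-388/0 or P-388/FU cells on day 0. Dosed ip daily for 5 days from 24 h post-implant, in saline or Emulphor 620 vehicle. Mice observed until death. %ILS = (T/C − 1)×100, from median survival of treated mice (T) versus saline-treated controls (C).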

[12] = test system: Mus musculus; experiment: The compound was tested for mean survival time for 15 mice implanted Intraperitoneally with P-388/0 Leukemia cell line at 160 mg/kg; assay type: functional; conditions: route intraperitoneal; how it was run: as §3
[13] = test system: Mus musculus; experiment: The compound was tested for change in weight for mice implanted intraperitoneally with P-388/FU Leukemia cell line at 240 mg/kg; assay type: functional; conditions: route intraperitoneal; how it was run: as §2
[14] = test system: Mus musculus; experiment: The compound was tested for increase in life span for mice implanted intraperitoneally with P-388/FU Leukemia cell line at 360 mg/kg; assay type: functional; conditions: P388, ip, route intraperitoneal; how it was run: as §4
[15] = test system: Mus musculus; experiment: The compound was tested for increase in life span for mice implanted intraperitoneally with P-388/0 Leukemia cell line at 160 mg/kg; assay type: functional; conditions: P388, ip, route intraperitoneal; how it was run: as §4
[16] = test system: Mus musculus; experiment: The compound was tested for increase in life span for mice implanted intraperitoneally with P-388/FU Leukemia cell line at 160 mg/kg; assay type: functional; conditions: P388, ip, route intraperitoneal; how it was run: as §4
[17] = test system: Mus musculus; experiment: The compound was tested for mean survival time for 15 mice implanted Intraperitoneally with P-388/FU Leukemia cell line at 160 mg/kg; assay type: functional; conditions: route intraperitoneal; how it was run: as §3
[18] = test system: Mus musculus; experiment: The compound was tested for mean survival time for 15 mice implanted Intraperitoneally with P-388/FU Leukemia cell line at 360 mg/kg; assay type: functional; conditions: route intraperitoneal; how it was run: as §3
[19] = test system: Mus musculus; experiment: The compound was tested for increase in life span for mice implanted intraperitoneally with P-388/0 Leukemia cell line at 360 mg/kg; assay type: functional; conditions: P388, ip, route intraperitoneal; how it was run: as §4
[20] = test system: Mus musculus; experiment: The compound was tested for increase in life span for mice implanted intraperitoneally with P-388/0 Leukemia cell line at 240 mg/kg; assay type: functional; conditions: P388, ip, route intraperitoneal; how it was run: as §4

CC(=O)O[C@H]1C[C@H](n2cc(F)c(=O)[nH]c2=O)O[C@@H]1COP(=O)(OCOC(=O)C(C)(C)C)OCOC(=O)C(C)(C)C
IC50 [1]: 5 µM | Weight change [2]: -9% | MST [3]: 16 days | Weight change [4]: -13% | MST [5]: 20 days | Weight change [6]: -15% | MST [7]: 16 days | IC50 [8]: 5 µM | Weight change [9]: -9% | Weight change [10]: -15% | ILS at 240 mg/kg [11]: 45% | MST [12]: 15 days | Weight change [13]: -12% | ILS at 360 mg/kg [14]: 45% | ILS at 160 mg/kg [15]: 36% | ILS at 160 mg/kg [16]: 36% | MST [17]: 15 days | MST [18]: 16 days | ILS at 360 mg/kg [19]: 82% | ILS at 240 mg/kg [20]: 45%
